# MrgX1 antagonist: antagonists of human MrgX1 receptor; 1.3% of 310,000 active; B-score at 10 µM; MRGX1-HEK293 calcium flux, Fluo-4, BAM8-22 antagonism; active compounds read low; AID 588676;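 active = calcium-response B-score plate-corrected more than 3 library SD below zero, starting fluorescence within 5 deviations, no agonist response on first addition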;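 note: peak minus trough fluorescence over baseline after final BAM8-22 challenge near maximal dose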
# MrgX1 allo act: human MrgX1 positive allosteric modulation, primary screen; Q96LB2; 0.63% of 310,000 active; AID 588675; MrgX1-HEK293, Fluo-4 calcium flux, FDSS; active compounds read high; B-score at 10 µM;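 active = plate-corrected calcium response at least 3 library SD above typical, normal starting fluorescence, not activating the receptor alone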;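 note: compound read alongside a low EC10 to EC30 dose of BAM8-22 agonist; peak minus trough fluorescence over baseline measured at the second addition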
# RGS4 pot: potentiators or activators of RGS4. HEK293 M3R/inducible RGS4, carbachol calcium flux Fluo4; active compounds read low. B-score at 10 µM. 0.92% of 310,000 active;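 active = B-score of the integrated calcium signal more than 4 SD below the library mean, with starting fluorescence not abnormally high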;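 note: negative B-score means reduced calcium response which marks RGS4 activation or potentiation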
#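 Material: M3R-expressing HEK293 line, RGS4 induced by doxycycline | Schedule: Overnight RGS4 induction, 30 min dye load 37 °C, 20 min compound RT | Measured by: Fluo4 fluorescence kinetic imaging of calcium | Read-out: Integrated calcium ratio converted to B score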
# MrgX1 ag: human MrgX1 receptor agonism, primary screen; Q96LB2; MrgX1-HEK293 cells, Fluo-4 calcium fluorescence, agonist mode; active compounds read high; B-score at 10 µM; 0.44% of 310,000 active;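 active = calcium response B-score plate-corrected fluorescence ratio at least 3 library SD, with starting fluorescence B-score inside 5 SD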
#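 Assay system: MrgX1-expressing HEK293 cells / Amount: fifteen thousand cells per well / Doses: test compound in the initial addition of three / Timing: cells plated overnight, dye loaded 0.5 h 37 °C, 0.5 h room temperature / Technique: kinetic calcium dye fluorescence, Fluo-4 NW / Control set: positive and negative controls per plate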
# RGS4 inh: inhibitors of human RGS4. 0.45% of 310,000 active. P49798. HEK293 M3R/RGS4 inducible, Fluo-4 calcium flux; active compounds read high; triggered by carbachol at its EC20. B-score at 10 µM;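 active = B-score, a plate-corrected calcium signal, over three deviations above library mean, with baseline fluorescence within five deviations of library mean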;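 note: RGS4 expression induced by doxycycline in cells with stable M3 receptor; B-score is computed from the integrated fluorescence ratio over baseline after carbachol; higher B-score means a larger calcium signal and so more RGS4 inhibition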
# Target sequence (P49798 whole entry, looked up): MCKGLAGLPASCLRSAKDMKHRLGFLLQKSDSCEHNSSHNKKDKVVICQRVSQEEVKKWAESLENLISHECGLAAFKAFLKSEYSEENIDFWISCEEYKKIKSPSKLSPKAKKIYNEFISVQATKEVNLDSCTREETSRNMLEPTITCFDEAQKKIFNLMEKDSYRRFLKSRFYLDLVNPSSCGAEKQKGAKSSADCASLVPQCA
# RGS4 activ val: RGS4 activation, validation assay; shares compounds with RGS4 pot; HEK293 M3R/RGS4 inducible, carbachol calcium flux Fluo4; inhibition, % at 10 µM; 89% of 1,100 active; AID 602282;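 active = inhibition above 3 SD of the buffer control wells, cut at about 41% in these data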;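 note: signal is the integrated peak-minus-minimum Fluo4 fluorescence over baseline ratio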
# M3R Ca counter: counter-screen for RGS4 activators: effect in non-induced cells | shares compounds with RGS4 pot | HEK293 M3R non-induced RGS4, Fluo4 calcium flux; after carbachol challenge at its EC90 | inhibition, % at 10 µM | 82% of 1,100 active | AID 602283;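 active = inhibition exceeding 3 SD of buffer-only control wells, cut at about 26% in these data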;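 note: percent drop in integrated peak-minus-baseline over baseline Fluo4 ratio after carbachol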
# Active calls of the source: *; i = inactive; · = no result given. A selection: hits, their analogues and other compounds. The true share with any hit is near 3.5%.
SMILES,MrgX1 antagonist,MrgX1 allo act,RGS4 pot,MrgX1 ag,RGS4 inh,RGS4 activ val,M3R Ca counter
Cc1c(CCOC(=O)C23CC4CC(CC(C4)C2)C3)sc[n+]1Cc1ccccc1,i,i,-11.6*,i,i,91.5*,61.3*
CN(c1ccccc1)S(=O)(=O)c1cccc(C(=O)NCCc2c[nH]c3ccccc23)c1,i,i,-9.16*,i,i,74.0*,47.8*
OCC1(Cc2ccccc2)CCN(Cc2ccc(-c3ccco3)cc2)CC1,i,i,-9.97*,i,i,89.5*,51.8*
O=C(Cn1c(CO)nc2ccccc21)Nc1cc(C(F)(F)F)ccc1N1CCOCC1,i,i,i,i,i,·,·
CCOC(=O)c1ccc(OC)c(OC)c1Cl,i,i,i,i,i,·,·
O=C(Nc1ccc(Cl)cn1)c1ccc([N+](=O)[O-])o1,·,·,i,·,i,·,·
O=C(C1CC(=O)N(c2ccc(Cl)cc2)C1)N1CCN(Cc2ccc3c(c2)OCO3)CC1 (configuration not stated),i,i,i,i,i,·,·
O=C(OCCN1CCCC1)C1(c2ccccc2)CCCC1,·,·,-9.27*,·,i,94.0*,92.8*
CCN(CC)CCNC(C(=O)Nc1cccc(C(C)=O)c1)c1ccccc1 (configuration not stated),-5*,i,-13.3*,i,i,90.5*,44.8*
CC12COC3(C(=O)Nc4nccs4)CC1CCC32C (configuration not stated),i,i,i,i,i,·,·
Cc1nc(-c2cc(C#N)c(Sc3ccc(Cl)cc3Cl)nc2C)cs1,i,i,i,i,i,·,·
COc1ccc(/C=N/NC(=O)c2ccccc2OCc2ccccc2)c(OC)c1,i,i,-11.2*,i,i,94.0*,75.8*
Cc1c(OCC(=O)NC2CC(C)(C)NC(C)(C)C2)ccc2c1oc(=O)c1ccccc12,i,i,i,i,i,·,·
Cc1ccn2c(C(=O)c3ccc(Cl)cc3)cnc2c1,i,i,i,i,i,·,·
C[C@@H]1C[C@H]2[C@@H]3C[C@H](F)C4=CC(=O)C=C[C@]4(C)[C@@]3(F)[C@@H](O)C[C@]2(C)[C@@]1(O)C(=O)COC(=O)C(C)(C)C,i,i,i,i,i,·,·
CC(=O)Nc1ccc(CN2CCCC(C(=O)c3ccc(C(F)(F)F)cc3)C2)cc1 (configuration not stated),i,i,-10.3*,i,i,72.0*,83.8*
S=C(NCCN(C1CCCCC1)C1CCCC1)Nc1cccc(Cl)c1,i,i,-7.92*,i,i,62.0*,83.8*
CCn1c(SCC(=O)Nc2cc(C)on2)nc2sc3c(c2c1=O)CCCC3,i,i,i,i,i,·,·
NC(=O)c1ccc(Oc2ccc(-c3nnco3)cc2)c([N+](=O)[O-])c1,i,i,i,i,i,·,·
COc1ccc(-c2csc(NC(=O)c3ccccc3C(=O)O)n2)cc1,i,i,i,i,i,·,·
COc1ccccc1OCCCn1c(=O)oc2ccc(C)cc21,i,i,i,i,i,·,·
CCN1CCCC1CNC(=O)C(=O)NC (configuration not stated),i,i,i,i,i,·,·
CC(C)CCn1c(O)c(N=NC(=O)Cn2ccc(C(F)(F)F)n2)c2ccccc21,i,i,-15.4*,i,i,44.5*,83.8*
CC(C)Nc1nnc(SCC(=O)Nc2ccc3c(c2)C(=O)c2ccccc2C3=O)s1,i,i,-10.6*,i,i,88.0*,44.8*
Oc1ccc(NC(=S)Nc2ccc(F)cc2)cc1,i,i,i,i,i,·,·
Cc1cccc(OCc2nc(C#N)c(N3CC(C)CC(C)C3)o2)c1 (configuration not stated),i,i,-9.07*,i,i,93.5*,70.3*
CCc1ccc(NS(=O)(=O)c2cccc3nsnc23)cc1,i,i,-8.56*,i,i,72.5*,83.8*
O=C(CCc1ccccc1)c1nnc(-c2ccccc2)o1,i,i,i,i,i,·,·

# Bioassay records as filed in PubChem BioAssay.
